# Screening results deposited in PubChem by The Scripps Research Institute Molecular Screening Center.
# Sampled rows, rich in hits. Any-hit rate of the full collection: about 3.2%.
# HTRA1 inhibitor: inhibitors of human serine peptidase HTRA1. actives 0.5% (n = 340,000). recombinant HTRA1, FP-rhodamine activity-based probe, fluorescence polarization. Q92743. inhibition, % at 5.96 µM; in the data active means inhibition above about 36%
# DAGLB inhibitor: diacylglycerol lipase beta (human) inhibition; HEK293T DAGLB membrane lysate, EnzChek fluorogenic substrate; inhibition, % at 5.17 µM; actives 0.059% (n = 340,000); AID 504411; in the data active means inhibition above about 34%
# PRMT1 FP inh: inhibitors of human PRMT1. Q99873. recombinant PRMT1, activity-based probe fluorescence polarization. inhibition, % at 2.79 µM. actives 1.3% (n = 370,000). AID 652257;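 active means inhibition above about 21% made by adding two undisclosed values, limit read from the data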
# Target sequence (Q99873 whole entry, looked up): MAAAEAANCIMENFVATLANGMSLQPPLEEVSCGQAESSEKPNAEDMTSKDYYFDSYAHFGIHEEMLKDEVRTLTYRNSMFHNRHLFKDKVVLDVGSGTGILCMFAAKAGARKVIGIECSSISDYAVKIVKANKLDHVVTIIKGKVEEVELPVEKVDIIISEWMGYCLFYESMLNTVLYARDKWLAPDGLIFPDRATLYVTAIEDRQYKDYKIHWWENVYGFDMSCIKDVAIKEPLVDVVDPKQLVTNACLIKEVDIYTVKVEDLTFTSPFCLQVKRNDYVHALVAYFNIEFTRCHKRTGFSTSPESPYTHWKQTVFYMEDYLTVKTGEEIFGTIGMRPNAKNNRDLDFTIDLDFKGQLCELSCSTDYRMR
# ABHD4 inh: inhibits mouse alpha/beta hydrolase domain 4; purified mABHD4, FP-Rh probe fluorescence polarization; actives 0.54% (n = 370,000); Q8VD66; inhibition, % at 8.92 µM; AID 720543;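 active means inhibition exceeding the mean over every tested compound plus 3 SD, cut at about 30% in these data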
# Target sequence (Q8VD66 whole entry, looked up, the tested form may be a part): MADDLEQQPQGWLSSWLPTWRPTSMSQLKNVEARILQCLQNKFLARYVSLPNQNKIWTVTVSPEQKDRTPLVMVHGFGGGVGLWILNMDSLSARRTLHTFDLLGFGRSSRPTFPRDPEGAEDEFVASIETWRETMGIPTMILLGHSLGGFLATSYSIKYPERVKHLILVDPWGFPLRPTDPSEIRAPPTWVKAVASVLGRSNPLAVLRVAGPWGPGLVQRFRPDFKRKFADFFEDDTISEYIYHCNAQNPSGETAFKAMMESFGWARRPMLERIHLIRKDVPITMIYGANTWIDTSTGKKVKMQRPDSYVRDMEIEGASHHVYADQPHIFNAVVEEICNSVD
#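 system = mouse ABHD4 enzyme, wild type | medium = HEPES pH 7.0, NaCl, Pluronic buffer | also added = FP-Rh probe | incubation = Enzyme–compound pre-incubation 45 min, then probe 60 min, both 25 °C | technique = fluorescence polarization, excitation 525 nm, emission 598 nm, BODIPY TMR filters | controls = S159A mutant high control, sample median low control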
# rCAG binder: molecules binding r(CAG) RNA repeats; r(CAG) RNA repeat, TO-PRO-1 dye displacement fluorescence; inhibition, % at 3 µM; actives 1.3% (n = 370,000);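 active means inhibition above the plate cutoff, the mean of all test compounds on that plate plus 3 SD, cut at about 35% in these data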;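 further: higher means more dye released from RNA so lower well fluorescence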
# LEDGF integ inh: blocks HIV-1 LEDGF/p75-dependent DNA integration. TR-FRET IN-LEDGF/p75 DNA integration, Eu/Cy5. inhibition, % at 3.7 µM. actives 0.64% (n = 370,000);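 active means inhibition above the screen-wide mean plus 3 SD, cut at about 13% in these data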;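 further: signal is the Cy5 over europium emission ratio at 671 and 618 nm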
# HTRA1 inh conf: HTRA1 (human) inhibition, confirmation | shares compounds with HTRA1 inhibitor | recombinant HTRA1, FP-rhodamine activity-based probe, fluorescence polarization | inhibition, % at 5.96 µM | actives 66% (n = 1,600);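 active means mean inhibition over three repeats above a set limit taken from the earlier primary screen, cut at about 37% in these data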;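 further: inhibitors block probe binding so polarization drops and inhibition rises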
# rCAG bind conf: r(CAG) RNA repeat binding, confirmation; shares compounds with rCAG binder; TO-PRO-1 dye displacement fluorescence; inhibition, % at 3 µM; actives 70% (n = 4,300); AID 652065;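 active means inhibition above a per-plate cutoff, the mean inhibition of sample wells plus 3 SD, cut at about 35% in these data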;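 further: loss of TO-PRO-1 fluorescence as compound displaces dye from 1x1 AA loop RNA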
# DNA CAG counter: counter-screen for rCAG RNA binders: DNA CAG dye complex inhibitors; shares compounds with rCAG binder; d(CAG) DNA oligo TO-PRO-1 dye displacement, fluorescence; inhibition, % at 3 µM; actives 94% (n = 4,300); AID 652068;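 active means inhibition above its plate's cutoff, the mean test-well inhibition plus 3 SD, cut at about 4.8% in these data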;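 further: hits displace the dye from DNA and so lower well fluorescence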
# PRMT1 inh conf: confirmation of human PRMT1 inhibitors; shares compounds with PRMT1 FP inh; recombinant His-PRMT1, activity-based probe fluorescence polarization; inhibition, % at 2.79 µM; actives 42% (n = 3,300);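 active means mean inhibition across replicates above the hit cutoff derived for the earlier primary screen, cut at about 22% in these data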
# mABHD4 conf: confirmation of mouse ABHD4 inhibitors | shares compounds with ABHD4 inh | purified mABHD4, FP-Rh probe fluorescence polarization | inhibition, % at 8.92 µM | actives 55% (n = 1,800) | AID 720658;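 active means mean inhibition across replicates above the hit cutoff set in the primary screen, cut at about 30% in these data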
# IN multimer up: activates HIV-1 integrase multimerization in LEDGF counter-screen | actives 17% (n = 2,000) | AID 1053131 | shares compounds with LEDGF integ inh | activation, % at 7.7 µM | TR-FRET HIV-1 integrase multimerization, biochemical; in the data active means activation above about 8.9%
# TR-FRET interf: TR-FRET optical interference, LEDGF/p75 integration counter-screen. 2,000 tested, under 10 active. shares compounds with LEDGF integ inh. inhibition, % at 7.7 µM. TR-FRET optical interference counterscreen, HIV-1 IN multimerization;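 active means inhibition above the mean over all tested compounds plus 3 SD, which no compound reached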
# IN-LEDGF confirm: LEDGF/p75-dependent HIV-1 integration inhibition, confirmation. shares compounds with LEDGF integ inh. TR-FRET LEDGF/p75-dependent HIV-1 integration, biochemical. inhibition, % at 3.7 µM. actives 36% (n = 2,000); in the data active means inhibition above about 14%
# Numbers stand for hits; 0 = inactive; - = no result shown.
SMILES,HTRA1 inhibitor,DAGLB inhibitor,PRMT1 FP inh,ABHD4 inh,rCAG binder,LEDGF integ inh,rCAG bind conf,DNA CAG counter,others
Cc1cc(C)cc(N2C(=O)NC(=O)/C(=C\c3cccn3-c3ccccc3)C2=O)c1,0,0,0,0,0,0,-,-,
Cc1ccc(C)c(NP(=O)(Oc2ccccc2)Oc2ccccc2)c1,0,0,0,0,0,0,-,-,
CCOC(=O)c1[nH]c2ccc(OC)cc2c1C(SCC(=O)O)c1ccc(C(F)(F)F)cc1 (stereo unspecified),0,0,0,0,56,0,51,14,
O=C1NC(=O)N(Cc2ccco2)C(=O)/C1=C\c1cccn1CCOc1ccc(Cl)cc1,0,0,0,0,35,61,0,7.6,
CC[n+]1c(-c2ccccc2)c2cc(N)ccc2c2ccc(N)cc21,109,0,37,82,0,42,-,-,HTRA1 inh conf=118;PRMT1 inh conf=0;mABHD4 conf=105;IN multimer up=0;TR-FRET interf=0;IN-LEDGF confirm=70
O=C(N/N=C/c1c(O)n(CCc2ccccc2)c(=O)[nH]c1=O)c1ccccc1O,0,0,0,39,87,0,65,25,
Cc1cc(Br)ccc1N1C(=O)CC(=O)NC1=O,0,0,0,0,40,0,0,0,
CN(C)P1(N(C)C)=NC(C(F)(F)F)=NC(C(F)(F)F)=N1,0,0,0,0,0,0,-,-,
CC(C)OP(=O)(OC(C)C)C(O)c1ccccc1F (stereo unspecified),0,0,0,0,0,0,-,-,
COc1ccc(C(c2nnnn2-c2ccc3c(c2)OCCO3)N2CCC(n3c(=O)[nH]c4ccccc43)CC2)cc1 (stereo unspecified),-,-,0,0,0,0,-,-,
CN1C(=O)/C(=C/c2cccn2-c2ccc3ccccc3c2)C(=O)NC1=S,60,0,44,65,63,18,0,16,HTRA1 inh conf=0;mABHD4 conf=0;IN multimer up=0;TR-FRET interf=0;IN-LEDGF confirm=30
C[N+]1(C)C2CC(OC(=O)C(CO)c3ccccc3)CC1C1OC12 (stereo unspecified),0,0,0,0,0,0,-,-,
COc1ccc(N2C(=O)NC(=O)/C(=C/c3ccc([N+](=O)[O-])s3)C2=O)cc1,-,-,0,0,69,0,50,21,
CCOc1ccccc1-n1c(O)c(C=Nc2ccc(N(CC)CC)cc2)c(=O)[nH]c1=O,58,0,0,67,0,14,-,-,HTRA1 inh conf=0;mABHD4 conf=0;IN multimer up=0;TR-FRET interf=0;IN-LEDGF confirm=0
O=P(NS(=O)(=O)c1ccc(Br)cc1)(Oc1ccccc1)Oc1ccccc1,0,0,0,0,73,0,63,25,
Cc1ccc(S(=O)(=O)NP(=O)(Oc2ccccc2)Oc2ccccc2)cc1,0,0,0,0,40,0,36,9.7,
CN(C)c1ccc(/C=C2\C(=O)NC(=O)N(CCc3ccc(F)cc3)C2=O)cc1,0,0,0,0,0,0,-,-,
COc1ccccc1N1C(=O)NC(=O)/C(=C/c2ccc([N+](=O)[O-])s2)C1=O,-,-,27,0,84,0,60,28,
O=C(NCP(=O)(Oc1ccccc1)Oc1ccccc1)OCc1ccccc1,-,-,0,0,69,0,0,0,
O=c1[nH]c(=O)n(C2CCCCC2)c(O)c1C=Nc1ccc(N2CCOCC2)cc1,0,0,0,0,0,0,-,-,
CC(C)(C#CC(=O)O)OOC(c1ccccc1)(c1ccccc1)c1ccccc1,0,0,0,0,53,0,57,20,
C1CCC(NC2CCCCC2)CC1,0,0,0,0,0,0,-,-,
COC(=O)C1C(O)C(C)C(O)C(C)/C=C\C=C(/C)C(=O)Nc2c(C)c(OC(C)=O)c3c(c2O)C(=O)C(C)=C2OCOC(=C23)/C(C)=C/C(C)(O)C(O)C(C)C1O (stereo unspecified),0,0,0,0,47,0,0,6.5,
Brc1csc(N2CCNCC2)n1,-,-,0,0,-,0,-,-,
COC(=O)C1C(c2ccc(F)cc2)CC2CCC1N2C (stereo unspecified),-,-,0,0,0,0,-,-,
SMILES,HTRA1 inhibitor,DAGLB inhibitor,PRMT1 FP inh,ABHD4 inh,rCAG binder,LEDGF integ inh,rCAG bind conf,DNA CAG counter,others
O=C/C=C/c1ccccc1,0,0,0,0,0,0,-,-,
COc1ccc(CN2C(=O)CC(=O)NC2=S)cc1,0,0,0,0,38,0,0,0,
COc1ccccc1OP(=O)(Nc1cccnc1)Oc1ccccc1OC,0,0,0,0,0,0,-,-,
COc1ccc(CN2Cc3cc(-c4ccccc4)ccc3-n3nncc3C2)cc1,-,-,0,0,0,0,-,-,
COc1ccc(N2C(=O)/C(=C/C=C/c3ccccc3[N+](=O)[O-])C(=O)NC2=S)cc1,-,-,0,0,84,0,78,44,
CN1CCC(O)(c2ccccc2)C(C(=O)c2ccccc2)C1 (stereo unspecified),0,0,0,0,0,0,-,-,
O=c1[nH]c(=S)[nH]c(O)c1N=Nc1ccc(S(=O)(=O)N2CCc3ccccc32)cc1,0,0,0,0,64,0,49,19,
c1cncc(C2CC(c3cccs3)n3ncnc3N2)c1 (stereo unspecified),0,0,0,0,0,0,-,-,
O=P(NS(=O)(=O)c1ccc(Cl)cc1)(Oc1ccccc1)Oc1ccccc1,0,0,0,0,62,0,59,19,
O=c1nc(/C=C/c2ccc(Cl)cc2Cl)cc(C(F)(F)F)[nH]1,0,0,0,0,49,0,38,10,
COc1cccc(N2C(=O)NC(=O)/C(=C/c3ccc([N+](=O)[O-])s3)C2=O)c1,0,0,0,0,59,0,43,20,
